From ChEMBL document CHEMBL3232963, “Discovery of a potent and selective α3β4 nicotinic acetylcholine receptor antagonist from an α-conotoxin synthetic combinatorial library” (J Med Chem, 2014)
Active and inactive are the calls of the source. No cut-off for these calls is given here. Bridge positions count the residues as written; N and C are the ends. Peptide text beside a SMILES is read from it.

How the values were obtained:
[1] = target: T1, Neuronal acetylcholine receptor; alpha3/beta4 (Rattus norvegicus, UniProt P04757+P12392); test: Inhibition of rat alpha3beta4 nAChR expressed in Xenopus laevis oocytes by voltage clamp technique; assay type: cell-based
How it was run: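 Oocytes expressing α3 chimera/β4 nAChR, voltage-clamped at ~22 °C. Concentrations below 1 μM perfused, with 1 s ACh pulses every 1 min; 1 μM and above given as a 5 min static bath. Lowest concentration tested 10 nM. IC50 from a concentration–response curve with top and bottom fixed at 100 and 0; n = 3–5 oocytes per concentration.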

[2] = target: T1, Neuronal acetylcholine receptor; alpha3/beta4; test: Antagonist activity at rat alpha3beta4 nAChR expressed in HEK293 cells assessed as inhibition of epibatadine-induced effect after 30 mins by fluorescent membrane potential assay; assay type: cell-based
How it was run: (§1)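 Stably transfected HEK293 lines (KXα3β4R2, KXα3β2R2, KXα4β2R2; rat subunits) grown in DMEM/10% FBS with G-418, plated 24 h before assay. Cells washed with HBSS, peptide added, then membrane potential blue dye, 30 min at 37 °C. Fluorescence (ex 565/em 530 nm) read up to 60 s after epibatidine to 0.1 μM. IC50 from maximal responses across concentrations; n = 4.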

HEK293 = test: Selectivity ratio of IC50 for rat alpha3beta4 nAChR expressed in HEK293 cells to IC50 for rat alpha3beta2 nAChR expressed in HEK293 cells; assay type: cell-based
[3] = target: Neuronal acetylcholine receptor; alpha4/beta2 (Rattus norvegicus, UniProt P09483+P12390); test: Antagonist activity at rat alpha4beta2 nAChR expressed in HEK293 cells assessed as inhibition of epibatadine-induced effect after 30 mins by fluorescent membrane potential assay; assay type: cell-based; how it was run: as §1
[4] = target: T1, Neuronal acetylcholine receptor; alpha3/beta4; test: Displacement of [3H]epibatadine from rat alpha3beta4 nAChR expressed in HEK293 cells after 2 hrs by betaplate counting analysis; assay type: cell-based
How it was run: (§2)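 Membranes from HEK293 cells stably expressing α3β4 or α4β2 nAChR, homogenised in 50 mM Tris pH 7.4 and washed by centrifugation. Incubated 2 h at room temperature with peptide and 0.31 nM [3H]epibatidine; filtered on PEI-soaked glass fibre, counted. Nonspecific binding with 0.1 μM unlabeled epibatidine. Ki by Cheng–Prusoff from IC50.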

[5] = target: Neuronal acetylcholine receptor; alpha3/beta4 (Rattus norvegicus) (UniProt P04757+P12392); test: Antagonist activity at rat alpha3beta4 nAChR expressed in HEK293 cells assessed as inhibition of epibatadine-induced effect at 10 uM after 30 mins by fluorescent membrane potential assay relative to mecamylamine; assay type: cell-based
How it was run: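 Rat α3β4 nAChR stably expressed in HEK293 cells; crude, SPE-desalted individual peptides tested at 10 μM in HBSS with membrane potential blue dye, 30 min at 37 °C. Fluorescence change read after epibatidine (0.1 μM). Percent inhibition set against 10 μM mecamylamine taken as 100%.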

[6] = target: Neuronal acetylcholine receptor; alpha4/beta2 (Rattus norvegicus) (UniProt P09483+P12390); test: Displacement of [3H]epibatadine from rat alpha4beta2 nAChR expressed in HEK293 cells up to 10 uM after 2 hrs by betaplate counting analysis; assay type: cell-based; how it was run: as §2
[7] = target: Neuronal acetylcholine receptor; alpha3/beta2 (Rattus norvegicus, UniProt P04757+P12390); test: Antagonist activity at rat alpha3beta2 nAChR expressed in HEK293 cells assessed as inhibition of epibatadine-induced effect after 30 mins by fluorescent membrane potential assay; assay type: cell-based; how it was run: as §1
[8] = target: Neuronal acetylcholine receptor; alpha3/beta4 (Homo sapiens, UniProt P30926+P32297); test: Antagonist activity at alpha3beta4 nAChR (unknown origin); assay type: protein-complex assay; how it was run: as §1
Chain of Neuronal acetylcholine receptor; alpha3/beta4 (Homo sapiens, UniProt P30926+P32297) (P30926 whole entry): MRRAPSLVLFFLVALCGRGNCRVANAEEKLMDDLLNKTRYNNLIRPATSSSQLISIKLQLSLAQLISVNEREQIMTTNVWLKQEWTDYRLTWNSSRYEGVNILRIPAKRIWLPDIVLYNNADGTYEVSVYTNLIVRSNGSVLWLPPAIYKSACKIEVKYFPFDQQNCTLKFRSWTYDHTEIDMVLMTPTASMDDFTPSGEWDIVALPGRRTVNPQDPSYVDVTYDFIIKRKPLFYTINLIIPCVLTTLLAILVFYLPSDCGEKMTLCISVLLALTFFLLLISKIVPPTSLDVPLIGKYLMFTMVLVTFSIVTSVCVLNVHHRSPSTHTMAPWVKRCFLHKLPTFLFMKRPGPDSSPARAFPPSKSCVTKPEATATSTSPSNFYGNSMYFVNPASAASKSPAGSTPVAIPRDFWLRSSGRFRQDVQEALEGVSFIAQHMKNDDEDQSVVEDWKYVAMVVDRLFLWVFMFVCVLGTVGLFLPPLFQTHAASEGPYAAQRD
Chain of Neuronal acetylcholine receptor; alpha3/beta4 (Homo sapiens, UniProt P30926+P32297) (P32297 whole entry): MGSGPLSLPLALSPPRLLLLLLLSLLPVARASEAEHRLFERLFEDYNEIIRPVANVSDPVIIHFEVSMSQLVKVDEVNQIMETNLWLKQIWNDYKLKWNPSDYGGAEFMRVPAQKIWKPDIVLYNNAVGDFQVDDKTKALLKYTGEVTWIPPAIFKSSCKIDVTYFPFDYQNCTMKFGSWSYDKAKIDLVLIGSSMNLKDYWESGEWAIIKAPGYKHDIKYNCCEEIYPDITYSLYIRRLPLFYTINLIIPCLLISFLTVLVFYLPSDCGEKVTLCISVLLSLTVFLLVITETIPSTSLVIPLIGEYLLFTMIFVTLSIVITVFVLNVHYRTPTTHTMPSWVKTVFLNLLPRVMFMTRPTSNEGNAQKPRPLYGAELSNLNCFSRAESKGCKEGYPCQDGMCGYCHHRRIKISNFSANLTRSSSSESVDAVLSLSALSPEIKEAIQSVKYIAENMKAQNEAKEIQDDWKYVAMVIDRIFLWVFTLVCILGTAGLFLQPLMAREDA

T1 sequence (P04757 whole entry, the tested form may be a part): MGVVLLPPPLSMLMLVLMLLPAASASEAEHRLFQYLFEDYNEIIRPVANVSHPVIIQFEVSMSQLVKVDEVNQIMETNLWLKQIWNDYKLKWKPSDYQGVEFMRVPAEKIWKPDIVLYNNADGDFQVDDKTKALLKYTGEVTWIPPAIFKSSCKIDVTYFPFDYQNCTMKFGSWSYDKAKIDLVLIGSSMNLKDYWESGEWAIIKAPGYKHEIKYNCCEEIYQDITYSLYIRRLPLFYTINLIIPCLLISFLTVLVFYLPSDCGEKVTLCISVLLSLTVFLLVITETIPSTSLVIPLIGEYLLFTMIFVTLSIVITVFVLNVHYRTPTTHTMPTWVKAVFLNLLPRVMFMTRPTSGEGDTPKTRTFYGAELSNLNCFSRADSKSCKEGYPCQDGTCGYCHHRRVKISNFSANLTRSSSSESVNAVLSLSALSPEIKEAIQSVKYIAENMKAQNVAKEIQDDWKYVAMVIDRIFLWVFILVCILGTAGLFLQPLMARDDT
T1 sequence (P12392 whole entry, the tested form may be a part): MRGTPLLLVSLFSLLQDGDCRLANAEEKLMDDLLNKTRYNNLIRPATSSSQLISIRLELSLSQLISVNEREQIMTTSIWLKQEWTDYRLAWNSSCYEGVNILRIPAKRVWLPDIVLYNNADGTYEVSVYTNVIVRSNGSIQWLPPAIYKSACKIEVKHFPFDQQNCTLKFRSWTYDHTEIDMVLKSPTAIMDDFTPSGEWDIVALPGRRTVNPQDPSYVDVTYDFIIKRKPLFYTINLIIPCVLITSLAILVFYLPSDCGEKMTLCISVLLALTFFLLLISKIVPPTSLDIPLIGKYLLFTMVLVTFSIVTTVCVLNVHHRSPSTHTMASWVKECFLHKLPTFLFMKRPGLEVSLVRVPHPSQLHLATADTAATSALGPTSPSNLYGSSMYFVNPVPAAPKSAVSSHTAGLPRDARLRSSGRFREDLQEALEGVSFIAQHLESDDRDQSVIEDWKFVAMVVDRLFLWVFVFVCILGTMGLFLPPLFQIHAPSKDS
Chain of Neuronal acetylcholine receptor; alpha3/beta2 (P04757 whole entry): as the sequence (P04757 whole entry, the tested form may be a part) above
Chain of Neuronal acetylcholine receptor; alpha3/beta2 (P12390 whole entry): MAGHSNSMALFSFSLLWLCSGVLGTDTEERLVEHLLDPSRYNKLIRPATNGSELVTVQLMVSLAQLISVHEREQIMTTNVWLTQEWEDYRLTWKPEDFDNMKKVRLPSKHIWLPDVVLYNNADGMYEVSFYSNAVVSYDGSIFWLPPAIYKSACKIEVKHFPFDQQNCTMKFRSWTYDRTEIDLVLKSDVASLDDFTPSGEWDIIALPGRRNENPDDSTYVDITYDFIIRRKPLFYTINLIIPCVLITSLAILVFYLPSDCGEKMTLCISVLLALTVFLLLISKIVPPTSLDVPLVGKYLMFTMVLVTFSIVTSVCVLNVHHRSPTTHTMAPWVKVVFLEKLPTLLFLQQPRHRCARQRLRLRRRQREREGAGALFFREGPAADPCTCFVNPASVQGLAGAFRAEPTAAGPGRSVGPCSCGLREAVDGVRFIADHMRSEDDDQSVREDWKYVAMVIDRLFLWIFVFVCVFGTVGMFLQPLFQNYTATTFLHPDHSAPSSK
Chain of Neuronal acetylcholine receptor; alpha4/beta2 (P09483 whole entry): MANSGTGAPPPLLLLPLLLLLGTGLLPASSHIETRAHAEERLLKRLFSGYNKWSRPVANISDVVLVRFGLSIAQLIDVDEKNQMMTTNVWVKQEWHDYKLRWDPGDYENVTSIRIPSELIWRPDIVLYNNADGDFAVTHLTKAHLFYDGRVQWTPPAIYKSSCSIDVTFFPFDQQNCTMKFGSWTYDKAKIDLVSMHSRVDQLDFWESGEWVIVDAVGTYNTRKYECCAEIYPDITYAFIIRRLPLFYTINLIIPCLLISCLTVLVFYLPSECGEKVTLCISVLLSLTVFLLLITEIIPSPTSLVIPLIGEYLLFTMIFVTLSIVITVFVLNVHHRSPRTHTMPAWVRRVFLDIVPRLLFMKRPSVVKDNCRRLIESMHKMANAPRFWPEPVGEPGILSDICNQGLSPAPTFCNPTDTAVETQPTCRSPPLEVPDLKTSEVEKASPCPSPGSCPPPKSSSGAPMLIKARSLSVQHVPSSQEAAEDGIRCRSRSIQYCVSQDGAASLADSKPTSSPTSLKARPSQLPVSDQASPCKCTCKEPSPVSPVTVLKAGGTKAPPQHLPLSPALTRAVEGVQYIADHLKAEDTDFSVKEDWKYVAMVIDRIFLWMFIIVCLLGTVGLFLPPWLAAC
Chain of Neuronal acetylcholine receptor; alpha4/beta2 (P12390 whole entry): as the sequence (P12390 whole entry) above

C[C@@H]1NC(=O)[C@H](Cc2ccccc2)NC(=O)[C@@H]2CSSC[C@H](NC(=O)CN)C(=O)N[C@@H](CSSC[C@@H](C(=O)O)NC(=O)[C@H](CC(=O)O)NC(=O)[C@@H]3CCCN3C(=O)[C@H](CC(N)=O)NC(=O)[C@H]([C@@H](C)O)NC1=O)C(=O)N[C@@H](CO)C(=O)N[C@@H](Cc1ccc(O)cc1)C(=O)N1CCC[C@H]1C(=O)N1CCC[C@H]1C(=O)N2 was tested, and the IC50 [1] was 770 nM.

CC(C)C[C@@H]1NC(=O)[C@H](C(C)C)NC(=O)[C@H](C)NC(=O)[C@@H]2CSSC[C@H](NC(=O)CN)C(=O)N[C@@H](CSSC[C@@H](C(=O)O)NC(=O)[C@H](Cc3ccc(O)cc3)NC1=O)C(=O)N[C@@H](CO)C(=O)N[C@@H]([C@H](C)O)C(=O)N1CCC[C@H]1C(=O)N1CCC[C@H]1C(=O)N2 gave an IC50 [2] of 265 nM, a Ratio IC50 (HEK293) of 10 and an IC50 [3] of over 10000 nM. For the same compound, the Ki [4] was 851 nM, the inhibition [5] was 94.4% and the Activity [6] was “inactive”. The IC50 [1] was 27.7 nM and the IC50 [7] was 26 nM.

Work on CC[C@H](C)[C@@H]1NC(=O)[C@H](Cc2cnc[nH]2)NC(=O)[C@@H]2CCCN2C(=O)[C@H](CC(N)=O)NC(=O)[C@H](CC(N)=O)NC(=O)[C@H](C(C)C)NC(=O)[C@H](CC(N)=O)NC(=O)[C@@H]2CSSC[C@H](NC(=O)CN)C(=O)N[C@@H](CSSC[C@@H](C(=O)O)NC1=O)C(=O)N[C@@H](CO)C(=O)N[C@@H](Cc1cnc[nH]1)C(=O)N1CCC[C@H]1C(=O)N[C@@H](C)C(=O)N2 (H-GCCSHPACNVNNPHIC-OH; disulfide 2-8, 3-16) yielded an IC50 [8] of 97 nM.

With CC(C)C[C@@H]1NC(=O)[C@H](CCC(=O)O)NC(=O)[C@@H]2CCCN2C(=O)[C@H](Cc2cnc[nH]2)NC(=O)[C@H](CC(N)=O)NC(=O)[C@H](C(C)C)NC(=O)[C@H](CO)NC(=O)[C@@H]2CSSC[C@H](NC(=O)CN)C(=O)N[C@@H](CSSC[C@@H](C(=O)O)NC1=O)C(=O)N[C@@H](CO)C(=O)N[C@@H](Cc1cnc[nH]1)C(=O)N1CCC[C@H]1C(=O)N[C@@H](C)C(=O)N2 (H-GCCSHPACSVNHPELC-OH; disulfide 2-8, 3-16) the IC50 [1] was 480 nM.
